# Test results published in PubChem BioAssay.
# The source made the active and inactive calls.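 How the source made its calls, unless noted: active means viability at or below 10% of carrier control in both of two separate runs; inconclusive means viability at or below 10% in only one of the two runs; inactive means the rest.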 Square brackets hold non-standard residues; d marks the D form. Peptide text beside a SMILES is read from it. * marks the point of attachment. ξ: configuration not given here. Cbz = O=C(OCc1ccccc1)*; ξK = NCCCCC(N)C(=O)O
# Tests used:
# [1] = reducers of endogenous Her2 protein level, primary screen, SKBR3 breast tumor cells, AlphaScreen, ATP viability (AID 461;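 active means Her2 level under about 52% in both replicate screens, with viability over 70% of control, limit read from the data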;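 on Her2 level: lower value means less Her2 protein in the cells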;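 on viability: percent of carrier control wells set as 100% viability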); settings: 18-24 h, measured here: SKBR3 viability, ATP luminescence, at 10 µM
# [2] = molecular target: Receptor tyrosine-protein kinase erbB-2 (Homo sapiens) (UniProt P04626); assay: as above; settings: 18-24 h, at 10 µM, stronger effect = lower value
# Chain of Receptor tyrosine-protein kinase erbB-2 (Homo sapiens) (P04626 whole entry, looked up): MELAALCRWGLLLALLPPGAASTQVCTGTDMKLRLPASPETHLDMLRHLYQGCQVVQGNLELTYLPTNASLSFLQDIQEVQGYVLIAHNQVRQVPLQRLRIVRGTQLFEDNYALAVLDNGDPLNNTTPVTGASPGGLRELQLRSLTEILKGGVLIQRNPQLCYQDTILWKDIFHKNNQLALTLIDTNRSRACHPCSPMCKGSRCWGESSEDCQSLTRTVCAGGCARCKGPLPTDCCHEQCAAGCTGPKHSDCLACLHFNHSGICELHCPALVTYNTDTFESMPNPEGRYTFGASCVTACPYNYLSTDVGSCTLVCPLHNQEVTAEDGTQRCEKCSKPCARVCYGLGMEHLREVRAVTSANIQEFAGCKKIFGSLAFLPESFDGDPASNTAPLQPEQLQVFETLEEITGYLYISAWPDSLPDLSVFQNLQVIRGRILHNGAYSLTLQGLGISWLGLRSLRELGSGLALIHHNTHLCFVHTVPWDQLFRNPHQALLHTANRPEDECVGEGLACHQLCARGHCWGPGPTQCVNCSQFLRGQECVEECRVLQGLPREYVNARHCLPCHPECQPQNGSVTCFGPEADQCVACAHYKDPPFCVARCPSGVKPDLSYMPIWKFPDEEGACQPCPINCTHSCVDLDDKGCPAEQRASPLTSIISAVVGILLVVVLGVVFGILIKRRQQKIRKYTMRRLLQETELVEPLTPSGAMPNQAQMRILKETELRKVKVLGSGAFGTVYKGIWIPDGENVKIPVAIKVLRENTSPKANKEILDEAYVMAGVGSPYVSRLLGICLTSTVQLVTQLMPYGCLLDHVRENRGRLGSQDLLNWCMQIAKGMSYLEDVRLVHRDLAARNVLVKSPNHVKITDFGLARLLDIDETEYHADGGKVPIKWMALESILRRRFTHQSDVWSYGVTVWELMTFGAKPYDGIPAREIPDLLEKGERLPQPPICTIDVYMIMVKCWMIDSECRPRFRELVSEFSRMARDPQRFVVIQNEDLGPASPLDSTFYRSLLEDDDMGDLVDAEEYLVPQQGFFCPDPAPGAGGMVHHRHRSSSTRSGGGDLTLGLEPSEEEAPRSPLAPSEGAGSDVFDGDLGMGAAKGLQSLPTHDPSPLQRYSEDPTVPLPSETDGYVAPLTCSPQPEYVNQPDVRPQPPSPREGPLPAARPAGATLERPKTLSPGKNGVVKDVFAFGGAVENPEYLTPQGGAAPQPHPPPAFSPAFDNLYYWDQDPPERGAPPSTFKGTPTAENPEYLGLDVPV
# [3] = SK-BR-3 cell growth inhibitors, pilot screen, 24 h, human (AID 572); settings: SK-BR-3 viability, CellTiter-Glo luminescence, at 10 µM, stronger effect = lower value;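 further: compound exposure lasted between 18 and 24 h rather than exactly 24 h; 100% = carrier-treated control wells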
# [4] = HUVEC growth inhibition – cell-based, human, primary screen (AID 575;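 active means viability at or below 30% in both replicate assays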;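 further: 100% = median of untreated cell wells with 0.1% DMSO on each plate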); settings: HUVEC proliferation, CellTiter-Glo luminescence, 72 h; at 10 µM; stronger effect = lower value
# Procedure, shortened: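 system = HUVEC primary cells | amount = 1250 cells/well | buffer or medium = supplemented EBM, 2% fetal bovine serum | dosing = single-point 10 µM, DMSO 0.1% final | times = 72 h compound incubation | detection = CTG luminescence | read-out = % viability relative to median vehicle-well signal on each plate | control set = vehicle and MePR control wells | format = collagen-coated 384-well format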
# [5] = growth inhibitors of H69AR lung tumor, primary screen, human, duplicate replicates (AID 580;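 active means viability at or under a set limit in both replicates, limit being median viability minus 3 SD, cut at about 48% in these data, passing the limit was not always enough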;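 further: 100% = mean luminescence of untreated wells and 0% = no signal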); settings: H69AR lung tumor cells viability, ATP luminescence, 72 h; at 10 µM; stronger effect = lower value
# [6] = reversal of MRP1-mediated doxorubicin resistance, pilot screen, H69AR cells, doxorubicin co-treatment (AID 601;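 active means viability loss from added drug above about 55%, and viability with drug at most 40%, in both replicates, limit read from the data, passing the limit was not always enough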); settings: CellTiter-Glo, 72 h, at 10 µM; for differential viability (reversal): stronger effect = higher value
# [7] = 384-well plate pilot, post-Golgi transport modulator project, inhibition of yeast transport mutant growth (AID 636; in the data active means inhibition above about 31%); settings: absorbance 615 nm, about 18 h, stronger effect = higher value
# [8] = growth suppression of yeast trafficking mutant, preliminary HTS, modulators of trafficking downstream of Golgi apparatus project, 1536-format plate, OD 615 nm (AID 637; in the data active means inhibition above about 30%); settings: yeast transport mutant growth, absorbance 615 nm, 18 h; stronger effect = higher value
# [9] = H69AR cells + 2 uM doxorubicin, measured here: viability with 2 uM doxorubicin, stronger effect = lower value
# [10] = H69AR cells, compound alone cytotoxicity
SMILES,viability [1],Her2 level [2],viability [3],viability [4],viability [5],differential viability (reversal) ([6]; H69AR cells + 2 uM doxorubicin),"viability [6, 9]","viability [6, 10]",inhibition [7],inhibition [8]
O=C1CCc2cc(S(=O)(=O)N3CCC(C(=O)NCc4ccccn4)CC3)ccc2N1,81%,89% (inactive),81% (inactive),98% (inactive),96.7% (inactive),1.42% (inactive),95.3%,96.7%,-0.4% (inactive),14.4% (inactive)
CC(C)CC(=O)Nc1ccccc1-c1nnn(CC(=O)N2CCOCC2)n1,102%,92% (inactive),102% (inactive),87.8% (inactive),86.8% (inactive),-1.72% (inactive),88.5%,86.8%,-5.87% (inactive),-1.77% (inactive)
Cc1cccc(C2CC(c3ccc(Br)cc3)Nc3nc(N)nn32)c1 (stereo not given),92.5%,94% (inactive),92.5% (inactive),72.6% (inactive),87.6% (inactive),-14.7% (inactive),102%,87.6%,-4.4% (inactive),2.33% (inactive)
Cn1c(C(=O)N2CCN(C(=O)c3ccco3)CC2)cc2c(=O)n3ccccc3nc21,100%,104% (inactive),100% (inactive),82.3% (inactive),82.6% (inactive),-0.835% (inactive),83.4%,82.6%,0.26% (inactive),-0.98% (inactive)
CCOC(=O)c1nnn(CC(=O)Nc2cccc(F)c2)c1C(=O)OCC,112%,95% (inactive),112% (inactive),100% (inactive),96.2% (inactive),3.89% (inactive),92.4%,96.2%,-1.04% (inactive),-6.35% (inactive)
CC(=O)N1CCN(c2ccc(N=Cc3c(O)n(Cc4ccccc4)c(=O)[nH]c3=O)cc2)CC1,89%,87.5% (inactive),89% (inactive),83.5% (inactive),94.6% (inactive),-3.64% (inactive),98.2%,94.6%,-0.91% (inactive),0.95% (inactive)
CCn1cc(C(=O)N2CCCC2)c(=O)c2cc(S(=O)(=O)N3CCOCC3)ccc21,116%,99% (inactive),116% (inactive),92.2% (inactive),99.5% (inactive),1.21% (inactive),98.3%,99.5%,-5.92% (inactive),-6.51% (inactive)
Cn1nnnc1SCc1cn2cccnc2n1,112%,90.5% (inactive),112% (inactive),101% (inactive),89.3% (inactive),-0.09% (inactive),89.4%,89.3%,-5.33% (inactive),-3.33% (inactive)
COC(=O)C(NC(C)=O)(Nc1nc2ccc(S(C)(=O)=O)cc2s1)C(F)(F)F (stereo not given),96.5%,87.5% (inactive),96.5% (inactive),93.8% (inactive),102% (inactive),1.18% (inactive),101%,102%,-2.11% (inactive),-1.27% (inactive)
CCN1C(=O)/C(=C2\C=Cc3ccccc3N2CC)OC1=S,95.5%,100% (inactive),95.5% (inactive),85.9% (inactive),72% (inactive),7.3% (inactive),64.7%,72%,-4.23% (inactive),2.33% (inactive)
Cc1c(C(=O)O)c(-c2ccccc2)nn1-c1ccccc1,103%,104% (inactive),103% (inactive),96.9% (inactive),92.1% (inactive),4.64% (inactive),87.5%,92.1%,-2.99% (inactive),-2.3% (inactive)
Cc1cccc(NC(=O)CSc2nnc(-c3cc(C)n(-c4ccccc4)c3C)o2)c1C,115%,91% (inactive),115% (inactive),66.3% (inactive),76.2% (inactive),-3.98% (inactive),80.2%,76.2%,0.26% (inactive),-6.03% (inactive)
O=C(Nc1ccccc1C(=O)N1CCN(c2ccccc2)CC1)c1ccco1,96%,101% (inactive),96% (inactive),95.6% (inactive),100% (inactive),5.93% (inactive),94.2%,100%,-2.53% (inactive),4.43% (inactive)
CCn1nnnc1NCc1cccn1C,88%,83% (inactive),88% (inactive),105% (inactive),95.9% (inactive),3.54% (inactive),92.4%,95.9%,-4.27% (inactive),2.3% (inactive)
COC(=O)C(CCCCNC(=O)OCc1ccccc1)NC(=O)CN (stereo not given) (H-Gly-[ξK](Cbz)-OMe),109%,92.5% (inactive),109% (inactive),96.6% (inactive),100% (inactive),4.78% (inactive),95.5%,100%,-2.6% (inactive),-0.79% (inactive)
COc1ccc(NC(=O)c2cc(C)on2)cc1OC,110%,93% (inactive),110% (inactive),104% (inactive),96.7% (inactive),8.07% (inactive),88.6%,96.7%,-5.87% (inactive),3.28% (inactive)
O=C(NCc1ccco1)c1csc(Nc2ccccc2Cl)n1,70.5%,97.5% (inactive),70.5% (inactive),60.5% (inactive),78.2% (inactive),-1.24% (inactive),79.4%,78.2%,-8.24% (inactive),-5.25% (inactive)
CC1=C(c2ccc(Cl)cc2)[N+](=O)C(C)(C)N1[O-],99.5%,95.5% (inactive),99.5% (inactive),110% (inactive),89.6% (inactive),-4.19% (inactive),93.8%,89.6%,-4.52% (inactive),-10.2% (inactive)
CCc1nnc(NC(=O)CSc2nnc3scc(-c4ccc(C)cc4)n23)s1,100%,95.5% (inactive),100% (inactive),108% (inactive),96.6% (inactive),-0.05% (inactive),96.7%,96.6%,-3.15% (inactive),-1.27% (inactive)
CCOC(=O)N1CCC(N2C(=O)c3ccccc3C2Nc2ccc3c(C)cc(=O)oc3c2)CC1 (stereo not given),76%,105% (inactive),76% (inactive),115% (inactive),83.4% (inactive),13.9% (inactive),69.5%,83.4%,-1.79% (inactive),-2.67% (inactive)
CC(C)C1N=C2c3ccccc3N=C(SCc3cc(=O)n4ccccc4n3)N2C1=O (stereo not given),89%,135% (inactive),89% (inactive),97.6% (inactive),80.1% (inactive),-20.5% (inactive),101%,80.1%,2.24% (inactive),-3.67% (inactive)
COc1cccc(N2CCN(Cc3cccnc3)CC2)c1,81.5%,97.5% (inactive),81.5% (inactive),93% (inactive),87.8% (inactive),-7.62% (inactive),95.4%,87.8%,-0.38% (inactive),3.33% (inactive)
Cc1nn(-c2ccccc2)c(Cl)c1C(=O)NCC(=O)O,100%,96% (inactive),100% (inactive),105% (inactive),113% (inactive),1.59% (inactive),111%,113%,-6.45% (inactive),0.17% (inactive)
COc1cc(CC(=O)NCc2ccc3c(c2)OCO3)cc(OC)c1OC,99%,78.5% (inactive),99% (inactive),85.9% (inactive),95.8% (inactive),9.63% (inactive),86.2%,95.8%,-1.84% (inactive),3.45% (inactive)
CC1Cc2ccccc2N1S(=O)(=O)c1cccc(C(=O)OCC(=O)NC2CCS(=O)(=O)C2)c1 (stereo not given),88%,82.5% (inactive),88% (inactive),89.1% (inactive),97.2% (inactive),12.3% (inactive),84.9%,97.2%,-6.4% (inactive),-3.61% (inactive)
O=C(O)C1CCCCC1C(=O)NCCc1ccccc1 (stereo not given),87.5%,104% (inactive),87.5% (inactive),103% (inactive),99.2% (inactive),7.15% (inactive),92%,99.2%,0.55% (inactive),10.3% (inactive)
C=CCn1c(-c2ccccc2)c[nH]c1=S,91%,92.5% (inactive),91% (inactive),114% (inactive),99.9% (inactive),22.4% (inactive),77.5%,99.9%,-5.84% (inactive),0.16% (inactive)
Fc1ccc(-c2csc3nnc(SCc4cccnc4)n23)cc1,108%,112% (inactive),108% (inactive),85.7% (inactive),82.9% (inactive),-2.03% (inactive),84.9%,82.9%,-4.62% (inactive),8.33% (inactive)
O=C1CC(c2cccc(Cl)c2)Cc2nc(N3CCN(c4ccccc4)CC3)ncc21 (stereo not given),88%,118% (inactive),88% (inactive),95.7% (inactive),91.3% (inactive),-0.02% (inactive),91.3%,91.3%,1.3% (inactive),2.67% (inactive)
